M5 ag: CHRM5 agonism in calcium assay. P08912. 0.19% of 360,000 active. activation, % at 3 µM. CHO-K1 hM5 cells, Fluo-8 calcium fluorescence; 0% DMSO wells, 100% maximal acetylcholine response;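 active = activation above the run's mean over test compounds plus 3 SD, cut at about 23% in these data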;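 also: signal is peak over basal fluorescence ratio across the kinetic read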
CHRM1 PAM: positive allosteric modulators of human M1 muscarinic receptor. P11229. CHO-K1 hM1, Fluo-8 calcium fluorescence, ACh EC20; 0% = ACh EC20, 100% = maximal ACh. activation, % at 3 µM. 0.088% of 360,000 active. AID 588819; in the data active = activation above about 19%, passing the limit was not always enough
Target sequence (P11229 whole entry, looked up): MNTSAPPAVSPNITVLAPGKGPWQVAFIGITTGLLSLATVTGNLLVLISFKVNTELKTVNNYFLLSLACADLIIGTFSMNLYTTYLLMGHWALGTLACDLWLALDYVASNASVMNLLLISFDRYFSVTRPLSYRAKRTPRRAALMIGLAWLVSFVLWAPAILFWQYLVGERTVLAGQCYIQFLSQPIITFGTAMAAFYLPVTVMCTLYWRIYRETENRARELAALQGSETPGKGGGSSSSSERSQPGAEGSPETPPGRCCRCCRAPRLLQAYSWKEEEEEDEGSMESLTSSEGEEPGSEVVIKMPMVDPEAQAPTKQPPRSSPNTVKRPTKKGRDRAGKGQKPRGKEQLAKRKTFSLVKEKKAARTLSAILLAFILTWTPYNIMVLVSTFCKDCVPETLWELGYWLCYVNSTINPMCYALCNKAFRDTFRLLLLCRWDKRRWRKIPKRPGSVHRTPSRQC
CHRM5 antagonist: CHRM5 antagonism in calcium assay; 0.59% of 360,000 active; inhibition, % at 3 µM; CHO-hM5 cells, Fluo-8 calcium fluorescence, ACh EC80;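 active = inhibition above a per-plate cutoff, the mean of that plate's test compounds plus 3 SD, cut at about 27% in these data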
M5 PAM: positive allosteric modulators of human muscarinic M5 receptor; P08912; CHO-K1 hM5, Fluo-8 calcium, ACh EC20 PAM; 0% = ACh EC20, 100% = ACh EC100; activation, % at 3 µM; 0.3% of 360,000 active;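 active = activation above the run cutoff, the mean activation of all test compounds plus 3 SD, cut at about 18% in these data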
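Assay system – human M5 receptor in CHO-K1 cells · Read-out – % activation, ACh-normalized · Technique – Fluo-8 calcium fluorescence · Dosing – single-point, 3 µM nominal · Incubation – Fluo-8 loading 80 min at 37 °C plus 30 min room temperature · Repeats – singlicate, one well per test compound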
CHRM1 antagonist: blocks human M1 muscarinic receptor. P11229. CHO-K1 hM1, Fluo-8 calcium fluorescence, ACh EC80 antagonist. inhibition, % at 3 µM. 1.3% of 360,000 active. AID 588852;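 active = percent inhibition above its own plate's cutoff, namely the mean of that plate's compound wells plus 3 SD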;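 also: peak over basal fluorescence ratio during 140 s after agonist addition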
M1 ag: agonists of human M1 muscarinic receptor; P11229; CHO-K1 hM1, Fluo-8 calcium fluorescence, agonist mode; 0% DMSO, 100% acetylcholine EC100; activation, % at 3 µM; 0.33% of 360,000 active; AID 588814;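 active = activation above the run's mean compound activation plus 3 SD, cut at about 16% in these data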;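 also: peak over basal fluorescence ratio within a 140 s kinetic read after compound addition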
Large screens that a line does not name were inactive. Only some compounds are listed: those with a hit (about 2.2% of all), similar ones and a draw of the others.

O=C1N=c2ccc([N+](=O)[O-])cc2=C1c1sc(=O)[nH]c1O	none
CN1CCN(c2nc3c(c(=O)n(C)c(=O)n3C)n2Cc2cccc3ccccc23)CC1	none
CN(c1ccc(C(=O)Nc2ccc(CC#N)cc2)cc1)S(C)(=O)=O	none
CCC(CC)c1nnc(NC(=O)CC(C)c2ccccc2)s1 (configuration not stated)	none
COc1ccc(NC(=O)Nc2ccc(F)cc2)cn1	none
COc1cc([N+](=O)[O-])ccc1NC(=O)NNC(=O)c1sccc1C	none
NC1=NC(=O)C(CC(=O)Nc2ccc3c(c2)OCO3)S1 (configuration not stated)	none
CC(=O)N1c2ccc(S(=O)(=O)N3CCC(C(=O)N4CCC(C)CC4)CC3)cc2CC1C (configuration not stated)	none
Cc1ccc(C(=O)OCC(=O)NCc2ccccc2)s1	none
O=C(COc1coc(CN2CCN(c3ccccc3)CC2)cc1=O)Nc1ccc(F)cc1	none
O=C(COC(=O)c1ccc[nH]c1=O)Nc1cc(S(=O)(=O)N2CCCCCC2)ccc1Cl	none
CN(C)c1ccc(/C=C(/C#N)C(=O)Nc2nc3c(s2)CCN(Cc2ccccc2)C3)cc1	M5 ag 49, CHRM1 antagonist 24, M1 ag 19
Cc1ccc(C(=O)N2CCN(C/C=C/c3ccccc3)CC2)cc1S(=O)(=O)N1CCOCC1	CHRM1 antagonist 73
Cc1ccccc1NC(=O)COC(=O)c1ccc(C)c(S(=O)(=O)N2CCCCC2)c1	none
c1ccc(Oc2cccc(OCCCCN3CCCC3)c2)cc1	CHRM1 antagonist 39.5
COc1ccc(/C=C/C(=O)NCCCN2CCCC2)cc1	CHRM1 antagonist 41
O=C(COC(=O)c1cccc([N+](=O)[O-])c1)Nc1ccc(Cl)cn1	none
Cn1c(=Nc2ccc(N3CCOCC3)cc2)ccc2ccccc21	CHRM5 antagonist 39, CHRM1 antagonist 48
Oc1ccccc1/C=N/N1CCCCC1	CHRM5 antagonist 30, M1 ag 31
CCn1nc(C(=O)OCc2c(C)noc2C)c2ccccc2c1=O	M5 PAM 56
N#Cc1ccc(OCC(=O)OCC(=O)N2CCc3ccccc32)cc1	none
CC(=O)N1CCN(c2ccc(Oc3ccc([N+](=O)[O-])c(C(F)(F)F)c3)cc2)CC1	CHRM5 antagonist 27
COC(=O)C1CCN(S(=O)(=O)Cc2ccccc2Cl)CC1	none
C=CCN1C(=O)C(Cc2ccc(SC(F)F)cc2)SC1=Nc1ccc(C(=O)O)cc1 (configuration not stated)	CHRM5 antagonist 27
Cc1cccc(C(=O)N/N=C/c2ccncc2)c1	none
Cc1cc(C)nc(NC(=NCc2ccc3c(c2)OCO3)NC(=O)Nc2ccccc2)n1	CHRM1 antagonist 32
CC(OC(=O)/C=C/c1ccc2ccccc2n1)C(=O)Nc1ccc(S(N)(=O)=O)cc1 (configuration not stated)	none
O=C(CSc1nc(C2CCCCC2)n(-c2ccccc2)n1)NCC(F)(F)F	none
Cc1cc(C)n(/N=C/c2ccccc2O)c(=O)c1	M5 PAM 25
O=C(Cc1ccccc1)N1CCCC(c2nc(-c3ccc(S(=O)(=O)N4CCCC4)cc3)no2)C1 (configuration not stated)	none
CCOC(=O)[C@@H]1[C@H]2COc3ccccc3[C@H]2N2C(=O)N(c3ccccc3)C(=O)[C@]12C	none
CC(=O)c1cccc(NC(=O)c2ccc(S(=O)(=O)N3CCCC3)cc2)c1	CHRM1 antagonist 25.3
CC1CCN(CC(=O)N2CCCc3c2c(=O)oc2ccc(OCc4ccccc4)cc32)CC1	CHRM1 antagonist 49
CCCCCCCCC[n+]1cccc2c3ccccc3ccc21	CHRM5 antagonist 41, CHRM1 antagonist 95
COc1ccccc1OCC(O)Cn1c(=N)n(CCN2CCCCC2)c2ccccc21 (configuration not stated)	CHRM1 antagonist 19
CCOc1ccc(NC(=O)Nc2cc(OCC(F)(F)F)cc(OCC(F)(F)F)c2)cc1	CHRM5 antagonist 28.0
Cc1cccc2sc(N(CCCN(C)C)C(=O)c3ccc(Cl)s3)nc12	CHRM1 antagonist 50.9
COc1ccc(OC)c(N/C(=N/C(=S)Nc2ccccc2)Nc2nc(C)cc(C)n2)c1	none
O=C1CC(c2ccc(O)c(O)c2)Oc2cc(O)cc(O)c21 (configuration not stated)	none
CCCCCC(=O)NC(=S)NC1C2CC3CC(C2)CC1C3 (configuration not stated)	none
CC(C)C(OC(=O)CN1C(=O)c2ccccc2C1=O)C(=O)NC1CCCC1 (configuration not stated)	none
COc1ccc(/C=N/OCC(=O)NCC(C)C)c(OC)c1	none
COc1cc2[nH]c(=O)n(Cc3ccccc3Cl)c(=O)c2cc1OC	none
CC(=O)c1c(C)[nH]c(C(=O)OCC(=O)Nc2ccc(Cl)cc2[N+](=O)[O-])c1C	CHRM1 antagonist 34
COc1cccc(-c2nc(CS(=O)(=O)CC(=O)N3CCN(C)CC3)c(C)o2)c1	M5 ag 51.8
CC(C)CC(=O)Nc1ccc(S(=O)(=O)Nc2nccs2)cc1	none
CCOC(=O)N1CCN(C(=O)CCNS(=O)(=O)c2ccc(C)c(C)c2)CC1	none
CCN(CC)c1ccc(C2C(C(=O)OCCOC)=C(C)NC3=C2C(=O)CCC3)cc1 (configuration not stated)	none
COc1ccc(N2C(=O)[C@H]3CCC=C[C@H]3[C@@H]2c2ccccc2Br)cc1	CHRM1 antagonist 47.4
COc1cccc(OCC(O)CNC(C)c2ccccc2)c1 (configuration not stated)	none
COc1ccc(CN2C(=O)C(CC(=O)NCCCCc3ccccc3)CC(C(=O)N(C(C)C)C(C)C)=C2C)cc1 (configuration not stated)	none
Cn1c(Oc2ccccc2NCc2cccc(Br)c2)cc(=O)n(C)c1=O	none
O=S(=O)(c1cc(O)ccc1O)c1cccc2c(S(=O)(=O)c3cc(O)ccc3O)cccc12	none
COc1ccc(Nc2nc(-c3sc(N)nc3C)cs2)cc1	none
CC1CCN(Cc2ccc(NC(=O)C3CCN(c4nnc(-n5cccc5)s4)CC3)cc2)CC1	CHRM1 antagonist 97
C=CCC(C=C)[N+]1(CC(=O)OC)CCCCC1 (configuration not stated)	none
N#Cc1ccc(OCC(O)CN2CCN(C(c3ccccc3)c3ccccc3)CC2)cc1 (configuration not stated)	CHRM5 antagonist 37, CHRM1 antagonist 88
Cc1ccc(NC(=S)NCc2ccc(Cl)cc2)c(OC(F)F)c1	CHRM1 antagonist 34
O=C(Nc1cccc(Br)c1)Oc1cccc2cccnc12	CHRM5 antagonist 34, CHRM1 antagonist 43
CN(C)CCCO[C@@H]1[C@H]2OC(C)(C)O[C@H]2O[C@@H]1[C@H](O)CO	none
O=[N+]([O-])c1cccc(-c2nnc(C3CC3)o2)c1	M5 PAM 36

Assay outcomes (PubChem)
